Assay results taken from ChEMBL document CHEMBL4371052, “Diarylcarbonates are a new class of deubiquitinating enzyme inhibitor” (Bioorg Med Chem Lett, 2019).
The source made the active and inactive calls. The calls are words filed in the database; no cut-off is given here.

Key:
[1] = target: Ubiquitin carboxyl-terminal hydrolase isozyme L1 (Homo sapiens) (UniProt P09936); assay: Inhibition of UCHL1 in HEK293T cell lysates assessed as enzyme recovery at 250 uM using HA-tagged vinyl-sulfone as substrate […] followed by 10-fold dilution and subsequent substrate addition measured within 15 mins by Western blot analysis; format: subcellular; settings: Lysate
Sequence of Ubiquitin carboxyl-terminal hydrolase isozyme L1 (Homo sapiens) (P09936 whole entry, looked up): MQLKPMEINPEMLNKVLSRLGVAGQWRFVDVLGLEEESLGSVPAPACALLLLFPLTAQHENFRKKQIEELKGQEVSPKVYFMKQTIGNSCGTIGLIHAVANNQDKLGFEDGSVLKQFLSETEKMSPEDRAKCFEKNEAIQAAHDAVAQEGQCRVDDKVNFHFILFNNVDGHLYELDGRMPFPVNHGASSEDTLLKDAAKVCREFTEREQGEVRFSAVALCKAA

[2] = target: Ubiquitin carboxyl-terminal hydrolase 17-like protein 24 (Homo sapiens) (UniProt Q0WX57); assay: Inhibition of USP17 in HEK293T cell lysates at 25 uM using HA-tagged vinyl-sulfone as substrate preincubated for 19 to 60 mins followed by substrate addition and measured after 19 to 25 mins by Western blot analysis; format: subcellular; settings: Lysate
Sequence of Ubiquitin carboxyl-terminal hydrolase 17-like protein 24 (Homo sapiens) (Q0WX57 whole entry): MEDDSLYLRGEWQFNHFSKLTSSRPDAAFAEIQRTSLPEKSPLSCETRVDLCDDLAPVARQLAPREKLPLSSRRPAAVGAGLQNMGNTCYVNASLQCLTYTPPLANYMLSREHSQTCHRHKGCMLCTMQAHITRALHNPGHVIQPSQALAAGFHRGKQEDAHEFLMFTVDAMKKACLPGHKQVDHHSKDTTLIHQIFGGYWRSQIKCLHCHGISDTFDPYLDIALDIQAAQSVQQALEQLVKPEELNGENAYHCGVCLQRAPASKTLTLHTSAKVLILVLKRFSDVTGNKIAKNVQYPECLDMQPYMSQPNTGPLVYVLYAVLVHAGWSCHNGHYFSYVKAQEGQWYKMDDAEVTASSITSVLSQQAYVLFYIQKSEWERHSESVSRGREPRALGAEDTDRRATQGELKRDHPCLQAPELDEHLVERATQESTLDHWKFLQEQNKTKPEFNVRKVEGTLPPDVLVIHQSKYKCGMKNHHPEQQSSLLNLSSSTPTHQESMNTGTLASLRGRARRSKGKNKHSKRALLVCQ

[3] = target: Ubiquitin carboxyl-terminal hydrolase 7 (Homo sapiens) (UniProt Q93009); assay: Inhibition of USP7 in HEK293T cell lysates at 25 uM using HA-tagged vinyl-sulfone as substrate preincubated for 19 to 60 mins followed by substrate addition and measured after 19 to 25 mins by Western blot analysis; format: subcellular; settings: Lysate
Sequence of Ubiquitin carboxyl-terminal hydrolase 7 (Homo sapiens) (Q93009 whole entry, looked up, the tested form may be a part): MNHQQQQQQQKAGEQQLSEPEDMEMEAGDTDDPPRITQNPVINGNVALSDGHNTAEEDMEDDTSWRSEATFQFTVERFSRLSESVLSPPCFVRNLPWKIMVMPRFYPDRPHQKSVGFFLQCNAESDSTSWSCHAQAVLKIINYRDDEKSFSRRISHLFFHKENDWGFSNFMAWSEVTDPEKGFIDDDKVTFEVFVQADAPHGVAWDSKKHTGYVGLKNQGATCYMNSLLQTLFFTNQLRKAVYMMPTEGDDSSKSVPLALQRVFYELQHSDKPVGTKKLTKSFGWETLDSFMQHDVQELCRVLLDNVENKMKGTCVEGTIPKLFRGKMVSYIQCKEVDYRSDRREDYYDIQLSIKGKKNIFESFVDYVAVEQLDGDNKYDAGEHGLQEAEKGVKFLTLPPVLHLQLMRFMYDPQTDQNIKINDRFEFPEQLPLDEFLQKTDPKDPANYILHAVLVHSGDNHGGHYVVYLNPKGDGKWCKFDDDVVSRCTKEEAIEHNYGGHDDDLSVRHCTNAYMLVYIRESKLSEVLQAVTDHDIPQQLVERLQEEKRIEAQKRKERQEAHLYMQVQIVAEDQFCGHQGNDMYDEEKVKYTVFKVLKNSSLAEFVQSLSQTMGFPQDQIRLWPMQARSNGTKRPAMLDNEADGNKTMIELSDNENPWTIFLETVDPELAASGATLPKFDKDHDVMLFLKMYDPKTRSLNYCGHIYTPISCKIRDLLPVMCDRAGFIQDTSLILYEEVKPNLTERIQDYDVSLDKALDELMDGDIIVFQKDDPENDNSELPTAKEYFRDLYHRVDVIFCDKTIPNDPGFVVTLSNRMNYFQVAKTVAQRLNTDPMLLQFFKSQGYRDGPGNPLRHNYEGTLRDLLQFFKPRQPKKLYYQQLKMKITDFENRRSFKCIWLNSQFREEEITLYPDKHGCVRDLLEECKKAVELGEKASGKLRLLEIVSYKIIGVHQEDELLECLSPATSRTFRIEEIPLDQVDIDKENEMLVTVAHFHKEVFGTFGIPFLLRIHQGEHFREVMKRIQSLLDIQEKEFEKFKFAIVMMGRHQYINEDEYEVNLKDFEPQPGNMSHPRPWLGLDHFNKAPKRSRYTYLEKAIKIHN

[4] = target: T1, Ubiquitin carboxyl-terminal hydrolase 19 (Homo sapiens) (UniProt O94966); assay: Inhibition of USP19 in HEK293T cell lysates at 25 uM using HA-tagged vinyl-sulfone as substrate measured after 2 to 30 mins by Western blot analysis; format: subcellular; settings: Lysate
T1 sequence (whole entry): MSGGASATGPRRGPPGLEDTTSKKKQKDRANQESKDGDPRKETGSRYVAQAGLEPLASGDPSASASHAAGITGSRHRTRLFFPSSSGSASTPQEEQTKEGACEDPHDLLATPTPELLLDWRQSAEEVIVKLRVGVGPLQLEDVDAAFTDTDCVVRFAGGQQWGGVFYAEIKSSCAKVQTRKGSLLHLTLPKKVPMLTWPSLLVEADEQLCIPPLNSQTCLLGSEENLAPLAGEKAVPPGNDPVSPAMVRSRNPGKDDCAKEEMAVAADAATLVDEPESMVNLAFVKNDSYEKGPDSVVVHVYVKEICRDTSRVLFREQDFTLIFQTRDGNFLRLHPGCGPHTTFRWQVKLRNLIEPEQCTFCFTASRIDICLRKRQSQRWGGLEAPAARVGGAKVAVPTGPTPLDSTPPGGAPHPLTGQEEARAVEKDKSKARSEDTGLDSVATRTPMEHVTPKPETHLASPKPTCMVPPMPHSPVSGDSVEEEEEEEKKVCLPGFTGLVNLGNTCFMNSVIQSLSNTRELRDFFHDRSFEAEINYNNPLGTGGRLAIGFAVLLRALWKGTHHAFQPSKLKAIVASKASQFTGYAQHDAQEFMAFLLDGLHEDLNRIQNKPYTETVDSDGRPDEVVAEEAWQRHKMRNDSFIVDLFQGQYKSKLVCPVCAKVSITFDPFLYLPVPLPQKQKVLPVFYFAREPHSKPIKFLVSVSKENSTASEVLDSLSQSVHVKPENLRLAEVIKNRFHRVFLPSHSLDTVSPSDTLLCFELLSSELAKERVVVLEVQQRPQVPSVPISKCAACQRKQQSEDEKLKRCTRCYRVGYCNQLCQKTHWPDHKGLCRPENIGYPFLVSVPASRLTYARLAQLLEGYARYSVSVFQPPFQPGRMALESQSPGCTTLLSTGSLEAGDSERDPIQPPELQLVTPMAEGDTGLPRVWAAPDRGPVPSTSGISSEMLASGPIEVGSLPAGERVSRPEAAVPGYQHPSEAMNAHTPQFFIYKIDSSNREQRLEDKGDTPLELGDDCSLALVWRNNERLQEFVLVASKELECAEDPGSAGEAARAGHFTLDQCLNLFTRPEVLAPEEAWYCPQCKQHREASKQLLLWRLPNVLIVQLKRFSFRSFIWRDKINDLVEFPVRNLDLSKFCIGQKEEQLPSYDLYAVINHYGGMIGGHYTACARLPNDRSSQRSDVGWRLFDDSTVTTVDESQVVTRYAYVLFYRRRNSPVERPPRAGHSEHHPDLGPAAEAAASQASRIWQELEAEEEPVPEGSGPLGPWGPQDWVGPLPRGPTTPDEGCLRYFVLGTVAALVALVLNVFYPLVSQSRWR
Outline: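 HEK 293T lysate (1.5 mg/ml) given compound (25 μM) or DMSO at the same time as HA-Ub-VS (1.5 μM). Aliquots withdrawn over time were run on SDS-PAGE and immunoblotted for HA.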

[5] = target: Ubiquitin carboxyl-terminal hydrolase 7 (Homo sapiens) (UniProt Q93009); assay: Inhibition of USP7 in human MCF7 cells assessed as increase in p53 expression at 25 uM after 4 hrs by Western blot analysis; format: cell-based
Outline: (§1)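 MCF7 cells treated with compound for 4 h. Mdm2, p53 and p21 levels were determined by immunoblotting.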

[6] = target: Ubiquitin carboxyl-terminal hydrolase 7 (Homo sapiens) (UniProt Q93009); assay: Inhibition of USP7 in human MCF7 cells assessed as increase in p21 expression at 25 uM after 4 hrs by Western blot analysis; format: cell-based; outline: as §1
[7] = target: Ubiquitin carboxyl-terminal hydrolase 9X (Homo sapiens) (UniProt Q93008); assay: Inhibition of recombinant His6-tagged USP9x catalytic domain (unknown origin) using Ub-AMC as substrate by fluorescence assay; settings: TDE = time-dependent effect
Sequence of Ubiquitin carboxyl-terminal hydrolase 9X (Homo sapiens) (Q93008 whole entry, the tested form may be a part): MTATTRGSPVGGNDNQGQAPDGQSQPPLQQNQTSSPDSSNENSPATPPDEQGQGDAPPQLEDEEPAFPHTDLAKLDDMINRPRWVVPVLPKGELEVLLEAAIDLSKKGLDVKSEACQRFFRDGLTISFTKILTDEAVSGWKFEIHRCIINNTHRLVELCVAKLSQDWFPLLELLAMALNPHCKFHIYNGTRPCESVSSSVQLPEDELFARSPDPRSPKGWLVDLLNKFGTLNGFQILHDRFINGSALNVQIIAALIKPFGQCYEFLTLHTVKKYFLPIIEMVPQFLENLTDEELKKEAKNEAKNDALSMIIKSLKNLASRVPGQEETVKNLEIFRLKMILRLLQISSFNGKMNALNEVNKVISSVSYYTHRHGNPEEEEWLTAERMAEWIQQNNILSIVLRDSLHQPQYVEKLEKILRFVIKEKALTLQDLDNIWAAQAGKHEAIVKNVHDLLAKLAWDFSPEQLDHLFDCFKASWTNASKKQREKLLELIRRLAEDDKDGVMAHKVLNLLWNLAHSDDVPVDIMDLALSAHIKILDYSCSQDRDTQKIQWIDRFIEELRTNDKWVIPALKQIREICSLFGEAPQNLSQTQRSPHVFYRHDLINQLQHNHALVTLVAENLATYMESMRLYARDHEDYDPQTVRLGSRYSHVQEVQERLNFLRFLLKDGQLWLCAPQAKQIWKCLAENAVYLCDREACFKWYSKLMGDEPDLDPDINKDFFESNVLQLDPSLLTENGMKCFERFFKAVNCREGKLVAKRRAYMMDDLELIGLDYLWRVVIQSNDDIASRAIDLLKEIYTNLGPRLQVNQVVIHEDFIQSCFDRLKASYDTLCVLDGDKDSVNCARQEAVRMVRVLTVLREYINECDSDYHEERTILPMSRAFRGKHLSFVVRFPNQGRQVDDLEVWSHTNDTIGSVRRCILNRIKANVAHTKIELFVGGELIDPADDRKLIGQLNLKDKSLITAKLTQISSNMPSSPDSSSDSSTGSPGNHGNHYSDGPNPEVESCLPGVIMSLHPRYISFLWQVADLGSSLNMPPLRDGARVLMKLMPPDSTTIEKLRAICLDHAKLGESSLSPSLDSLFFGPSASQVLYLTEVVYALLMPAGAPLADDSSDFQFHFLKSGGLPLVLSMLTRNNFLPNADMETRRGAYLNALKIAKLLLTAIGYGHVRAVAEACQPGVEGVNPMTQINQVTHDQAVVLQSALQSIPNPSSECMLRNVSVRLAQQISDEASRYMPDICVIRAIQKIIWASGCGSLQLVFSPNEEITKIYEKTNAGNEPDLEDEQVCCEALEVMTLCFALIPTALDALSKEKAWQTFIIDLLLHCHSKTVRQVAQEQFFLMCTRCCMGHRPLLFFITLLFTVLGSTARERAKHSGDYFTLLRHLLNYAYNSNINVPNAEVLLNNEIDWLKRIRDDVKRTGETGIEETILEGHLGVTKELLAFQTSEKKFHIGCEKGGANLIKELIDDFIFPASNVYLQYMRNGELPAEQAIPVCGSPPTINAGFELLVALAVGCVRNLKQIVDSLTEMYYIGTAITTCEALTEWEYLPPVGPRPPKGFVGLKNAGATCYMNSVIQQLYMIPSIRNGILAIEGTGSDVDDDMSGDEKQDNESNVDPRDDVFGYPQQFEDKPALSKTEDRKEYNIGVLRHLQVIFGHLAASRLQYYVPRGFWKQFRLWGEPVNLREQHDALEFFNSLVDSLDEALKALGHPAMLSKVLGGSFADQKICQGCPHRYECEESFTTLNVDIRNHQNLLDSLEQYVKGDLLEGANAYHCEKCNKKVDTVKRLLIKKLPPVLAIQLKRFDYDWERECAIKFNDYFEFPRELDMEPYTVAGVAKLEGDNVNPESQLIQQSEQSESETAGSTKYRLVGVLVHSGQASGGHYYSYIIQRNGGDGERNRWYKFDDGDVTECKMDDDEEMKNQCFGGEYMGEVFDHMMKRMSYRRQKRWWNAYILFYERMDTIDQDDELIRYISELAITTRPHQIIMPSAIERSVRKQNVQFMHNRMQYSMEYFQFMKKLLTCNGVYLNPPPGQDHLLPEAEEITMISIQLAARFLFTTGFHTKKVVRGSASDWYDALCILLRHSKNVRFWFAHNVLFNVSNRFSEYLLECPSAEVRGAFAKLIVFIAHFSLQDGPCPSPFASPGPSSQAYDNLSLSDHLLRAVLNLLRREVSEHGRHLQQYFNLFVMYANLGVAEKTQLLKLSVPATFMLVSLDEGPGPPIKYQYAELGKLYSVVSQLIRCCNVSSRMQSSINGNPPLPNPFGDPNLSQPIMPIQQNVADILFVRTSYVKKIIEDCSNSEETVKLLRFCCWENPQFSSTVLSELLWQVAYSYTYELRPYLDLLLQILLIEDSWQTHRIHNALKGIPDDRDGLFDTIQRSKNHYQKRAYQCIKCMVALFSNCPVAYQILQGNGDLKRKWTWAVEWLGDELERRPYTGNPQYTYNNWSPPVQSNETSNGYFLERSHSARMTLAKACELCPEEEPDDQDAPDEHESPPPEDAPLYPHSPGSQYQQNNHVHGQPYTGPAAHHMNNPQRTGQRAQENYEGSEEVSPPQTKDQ

Papain (Carica papaya) = target: T2, Papain (Carica papaya) (UniProt P00784); assay: Inhibition of papaya papain at 100 uM using Z-Arg-AMC as substrate preincubated for 30 mins followed by substrate addition by fluorescence assay
T2 sequence (whole entry): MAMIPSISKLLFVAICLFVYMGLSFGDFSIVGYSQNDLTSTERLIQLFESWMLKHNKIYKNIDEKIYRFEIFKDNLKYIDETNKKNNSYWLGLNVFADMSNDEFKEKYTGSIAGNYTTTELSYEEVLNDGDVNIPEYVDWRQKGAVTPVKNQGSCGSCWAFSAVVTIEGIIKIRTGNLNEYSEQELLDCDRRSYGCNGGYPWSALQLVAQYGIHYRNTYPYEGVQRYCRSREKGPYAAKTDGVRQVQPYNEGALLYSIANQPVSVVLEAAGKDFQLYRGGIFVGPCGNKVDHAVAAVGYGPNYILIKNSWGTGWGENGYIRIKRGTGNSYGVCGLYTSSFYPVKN
Outline: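 Enzyme (papain or ficin) preincubated 30 min with inhibitor at 100 μM, then Z-Arg-AMC substrate added at 300 μM; AMC release followed.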

[8] = target: Ubiquitin carboxyl-terminal hydrolase 7 (Homo sapiens) (UniProt Q93009); assay: Inhibition of USP7 in human MCF7 cells assessed as accumulation of K48-Ub protein at 50 uM after 4 hrs by Western blot analysis; format: cell-based
Outline: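 MCF7 cells exposed to 50 μM compound for 4 h. K48-linked ubiquitin chains were detected by immunoblot.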

[9] = Inhibition of deubiquitinase in HEK293T cells expressing N-terminal HA-tagged ubiquitin assessed as stabilization of HMW-Ub proteins after 2 hrs by Western blot analysis; format: cell-based, Homo sapiens

NCc1ccc(OC(=O)Oc2ccc3ccccc3c2)cc1
inhibition [1]: Active
inhibition [2]: Active
inhibition [3]: Active
inhibition [4]: inactive
Activity [5]: Active
inhibition [6]: Active
inhibition [7]: Tde
inhibition (Papain (Carica papaya)): inactive
inhibition [8]: Active
EC50 [9]: 20 µM
